Experimental data as given in ChEMBL document CHEMBL1122581, “Antiviral activity of C-5 substituted tubercidin analogues” (1984).
≈ marks a conversion by molar mass, not a printed value.

Key:
Assay type in all cases: functional
[1] = test system: Human alphaherpesvirus 1; assay: Concentration required to reduce HSV-1 (KOS) induced cytopathogenicity by 50% in primary rabbit kidney cell cultures.
[2] = test system: HeLa; assay: Concentration required to cause a microscopically detectable alteration in cell morphology in HeLa cell cultures.; conditions: Homo sapiens, read-out: Min cytotoxic concentration
Outline: (§1)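 Uninfected cell monolayers were run in parallel with the antiviral assays and exposed to compound for the same period as the infected cultures. The end point was the lowest concentration giving a microscopically detectable disruption of normal cell morphology.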

[3] = organism: Oryctolagus cuniculus; assay: Concentration required to cause a microscopically detectable alteration in cell morphology in primary rabbit kidney cell cultures.; conditions: read-out: Min cytotoxic concentration; outline: as §1
[4] = test system: Vero; assay: Concentration required to cause a microscopically detectable alteration in cell morphology in vero cell cultures.; conditions: Chlorocebus sabaeus, read-out: Min cytotoxic concentration; outline: as §1
[5] = test system: Poliovirus 1; assay: Concentration required to reduce polio virus type 1 induced cytopathogenicity by 50% in HeLa cell cultures.; conditions: Enterovirus C
[6] = test system: Human respirovirus 3; assay: Concentration required to reduce parainfluenza virus type 3 induced cytopathogenicity by 50% in vero cell cultures.
[7] = test system: Sindbis virus; assay: Concentration required to reduce sindbis virus induced cytopathogenicity by 50% in vero cell cultures.
[8] = test system: Vesicular stomatitis virus; assay: Concentration required to reduce vesicular stomatitis virus induced cytopathogenicity by 50% in primary rabbit kidney cell cultures.
[9] = test system: Coxsackievirus B4; assay: Concentration required to reduce coxsackie virus 4 induced cytopathogenicity by 50% in HeLa cell cultures.; conditions: Enterovirus B
[10] = test system: Vesicular stomatitis virus; assay: Concentration required to reduce vesicular stomatitis virus induced cytopathogenicity by 50% in HeLa cell cultures.
[11] = test system: Coxsackievirus B4; assay: Concentration required to reduce coxsackie virus B4 induced cytopathogenicity by 50% in vero cell cultures.; conditions: Enterovirus B
[12] = test system: L1210; assay: Dose required to inhibit proliferation of L-1210 Cells by 50%; conditions: Mus musculus, read-out: ID50 (the source's name)
Outline: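 Inhibition of proliferation of murine leukemia L-1210 cells in exponential growth phase. ID50 is the dose inhibiting cell proliferation by 50%, given plus or minus standard deviation.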

[13] = test system: Human alphaherpesvirus 2; assay: Concentration required to reduce HSV-2 (G) induced cytopathogenicity by 50% in primary rabbit kidney cell cultures.
[14] = test system: Mammalian orthoreovirus 1; assay: Concentration required to reduce reovirus type 1 induced cytopathogenicity by 50% in vero cell cultures.
[15] = test system: Mammalian orthoreovirus 1; assay: Compound was tested for the concentration required to reduce reovirus type 1 induced cytopathogenicity by 50% in Vero cell cultures
[16] = test system: Vesicular stomatitis virus; assay: Compound was tested for the concentration required to reduce vesicular stomatitis virus induced cytopathogenicity by 50% in primary rabbit kidney cell cultures
[17] = test system: Human alphaherpesvirus 1; assay: Compound was tested for the concentration required to reduce HSV-1 (KOS) induced cytopathogenicity by 50% in primary rabbit kidney cell cultures
[18] = test system: Sindbis virus; assay: Compound was tested for the concentration required to reduce sindbis virus induced cytopathogenicity by 50% in Vero cell cultures
[19] = test system: Human respirovirus 3; assay: Compound was tested for the concentration required to reduce parainfluenza virus type 3 induced cytopathogenicity by 50% in Vero cell cultures
[20] = test system: Vero; assay: Compound was tested for the concentration required to cause a microscopically detectable alteration in normal cell morphology in Vero cell cultures; conditions: Chlorocebus sabaeus, read-out: Min cytotoxic concentration; outline: as §1
[21] = test system: Coxsackievirus B4; assay: Compound was tested for the concentration required to reduce coxsackie virus B4 induced cytopathogenicity by 50% in HeLa cell cultures; conditions: Enterovirus B
[22] = organism: Oryctolagus cuniculus; assay: Compound was tested for the concentration required to cause a microscopically detectable alteration in normal cell morphology in primary rabbit kidney cell cultures; conditions: read-out: Min cytotoxic concentration; outline: as §1
[23] = test system: Coxsackievirus B4; assay: Compound was tested for the concentration required to reduce coxsackie virus B4 induced cytopathogenicity by 50% in Vero cell cultures; conditions: Enterovirus B
[24] = test system: Vesicular stomatitis virus; assay: Compound was tested for the concentration required to reduce vesicular stomatitis virus induced cytopathogenicity by 50% in HeLa cell cultures
[25] = test system: HeLa; assay: Compound was tested for the concentration required to cause a microscopically detectable alteration in normal cell morphology in HeLa cell cultures; conditions: Homo sapiens, read-out: Min cytotoxic concentration; outline: as §1
[26] = test system: Human alphaherpesvirus 2; assay: Compound was tested for the concentration required to reduce HSV-2 (G) induced cytopathogenicity by 50% in primary rabbit kidney cell cultures

| Structure (SMILES) | MIC [1] [µg/mL] | MCC [2] [µg/mL] | MCC [3] [µg/mL] | MCC [4] [µg/mL] | MIC [5] [µg/mL] | MIC [6] [µg/mL] | MIC [7] [µg/mL] | MIC [8] [µg/mL] | MIC [9] [µg/mL] | MIC [10] [µg/mL] | MIC [11] [µg/mL] | IC50 [12] [µg/mL] | MIC [13] [µg/mL] | MIC [14] [µg/mL] | also measured |
| --- | --- | --- | --- | --- | --- | --- | --- | --- | --- | --- | --- | --- | --- | --- | --- |
| Nc1ncnc2c1c(Cl)cn2[C@@H]1O[C@H](CO)[C@@H](O)[C@H]1O | > 1 | 4 | 4 | 4 | 1 (≈ 3.33 µM) | > 1 | > 1 | > 1 | > 0.4 | > 1 | > 1 | 0.014 (≈ 0.0466 µM) | > 1 | 0.7 (≈ 2.33 µM) | – |
| CCCCc1cn(C2O[C@H](CO)[C@@H](O)[C@H]2O)c2ncnc(N)c12 (some centres undefined) | > 40 | > 40 | 40 | > 100 | > 40 | 20 (≈ 62 µM) | > 40 | > 40 | > 40 | > 40 | > 40 | 81.6 (≈ 253 µM) | > 40 | > 40 | – |
| Nc1ncnc2c1c(Cl)c(Cl)n2C1O[C@H](CO)[C@@H](O)[C@H]1O (some centres undefined) | > 40 | 40 | 40 | 40 | > 10 | > 10 | > 10 | > 40 | > 10 | > 10 | > 10 | 10.1 (≈ 30.1 µM) | > 40 | > 10 | – |
| Nc1ncnc2c1ccn2[C@@H]1O[C@H](CO)[C@@H](O)[C@H]1O [TUBERCIDIN] | 0.07 (≈ 0.263 µM) | 0.4 | 0.4 | 0.4 | 0.007 (≈ 0.0263 µM) | 0.07 (≈ 0.263 µM) | 0.2 (≈ 0.751 µM) | 0.007 (≈ 0.0263 µM) | 0.2 (≈ 0.751 µM) | 0.007 (≈ 0.0263 µM) | 0.2 (≈ 0.751 µM) | 0.04 (≈ 0.15 µM) | 0.2 (≈ 0.751 µM) | 0.07 (≈ 0.263 µM) | – |
| Nc1ncnc2c1c(I)cn2[C@@H]1O[C@H](CO)[C@@H](O)[C@H]1O [IODOTUBERCIDIN] | 0.02 (≈ 0.051 µM) | 1 | 1 | 1 | > 0.4 | > 0.4 | > 0.4 | > 0.4 | > 0.4 | > 0.4 | > 0.4 | 1.25 (≈ 3.19 µM) | > 1 | > 0.4 | – |
| Nc1ncnc2c1ncn2C[C@@H](O)CO | – | – | – | – | > 400 | – | – | – | – | – | – | 170 (≈ 813 µM) | – | – | MIC [15]: 70 µg/mL (≈ 335 µM); MIC [16]: 10 µg/mL (≈ 47.8 µM); MIC [17]: > 400 µg/mL; MIC [18]: > 400 µg/mL; MIC [19]: 20 µg/mL (≈ 95.6 µM); MCC [20]: > 400 µg/mL; MIC [21]: > 400 µg/mL; MCC [22]: ≥ 400 µg/mL; MIC [23]: 400 µg/mL (≈ 1910 µM); MIC [24]: 10 µg/mL (≈ 47.8 µM); MCC [25]: > 400 µg/mL; MIC [26]: > 400 µg/mL |
| C/C=C/Cc1cn(C2O[C@H](CO)[C@@H](O)[C@H]2O)c2ncnc(N)c12 (some centres undefined) | 20 (≈ 62.4 µM) | 1 | 200 | 100 | 0.2 (≈ 0.624 µM) | > 1 | > 40 | > 40 | 0.2 (≈ 0.624 µM) | 0.07 (≈ 0.219 µM) | 2 (≈ 6.24 µM) | 0.63 (≈ 1.97 µM) | 150 (≈ 468 µM) | 2 (≈ 6.24 µM) | – |
| Nc1nccc2c1ncn2[C@@H]1C[C@H](CO)[C@H](O)C1O (some centres undefined) | > 400 | > 400 | > 200 | > 100 | > 400 | 2 (≈ 7.57 µM) | 20 (≈ 75.7 µM) | 0.07 (≈ 0.265 µM) | > 400 | 0.7 (≈ 2.65 µM) | 2 (≈ 7.57 µM) | – | 300 (≈ 1140 µM) | 2 (≈ 7.57 µM) | – |
| NC(=O)c1cn([C@@H]2O[C@H](CO)[C@@H](O)[C@H]2O)c2ncnc(N)c12 [SANGIVAMYCIN] | 0.07 (≈ 0.226 µM) | 0.4 | > 10 | 0.4 | 0.07 (≈ 0.226 µM) | 0.02 (≈ 0.0647 µM) | 0.2 (≈ 0.647 µM) | 0.02 (≈ 0.0647 µM) | > 0.04 | 0.04 (≈ 0.129 µM) | 0.02 (≈ 0.0647 µM) | 0.019 (≈ 0.0614 µM) | 0.07 (≈ 0.226 µM) | > 0.1 | – |
| N#C/C=C/c1cn(C2O[C@H](CO)[C@@H](O)[C@H]2O)c2ncnc(N)c12 (some centres undefined) | 2 (≈ 6.3 µM) | 4 | 100 | 100 | 4 (≈ 12.6 µM) | 7 (≈ 22.1 µM) | > 40 | 20 (≈ 63 µM) | 1 (≈ 3.15 µM) | 0.4 (≈ 1.26 µM) | > 10 | 1.36 (≈ 4.29 µM) | 20 (≈ 63 µM) | 20 (≈ 63 µM) | – |
